# According to ChEMBL document CHEMBL4689842, “EUbOPEN Chemogenomics Library wave 1” (2021):
# “And” between values parts separate entries of the source, which are not always exact repeats. Identical values can stand only once.
# Tested on: HEK-293T
# Assay: Multiplex assay against HEK293T;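 as to Population Tubulin-Different-Phenotype (%): share of the cells with healthy nuclei that show this phenotype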
# Format: toxicity, cell-based
# Settings: human
# Outline: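 Tubulin, mitochondrial-mass and membrane-permeability phenotypes are per cents of healthy-nucleus cells. Cells were gated by CellPathfinder machine learning into Hoechst high-intensity objects or normal cells, normal cells into healthy, pyknosed or fragmented nuclei, and pyknosed cells into mitotic or apoptotic. Before that, live cells stained at seeding with Hoechst33342, BioTracker Green Microtubule Cytoskeleton Dye, MitoTracker Red and Annexin V Alexa Fluor 680 were imaged on a CQ1 microscope at 37°C and 5% CO2 after compound addition.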
# [1] = 12 h, 1 µM, compound concentration 1 uM, replicate 1
# [2] = 12 h, 1 µM, compound concentration 1 uM, replicate 2
# [3] = 12 h, 10 µM, compound concentration 10 uM, replicate 1
# [4] = 12 h, 10 µM, compound concentration 10 uM, replicate 2
# [5] = 24 h, 1 µM, compound concentration 1 uM, replicate 1
# [6] = 24 h, 1 µM, compound concentration 1 uM, replicate 2
# [7] = 24 h, 10 µM, compound concentration 10 uM, replicate 1
# [8] = 24 h, 10 µM, compound concentration 10 uM, replicate 2
# [9] = 48 h, 1 µM, compound concentration 1 uM, replicate 1
# [10] = 48 h, 1 µM, compound concentration 1 uM, replicate 2
# [11] = 48 h, 10 µM, compound concentration 10 uM, replicate 1
# [12] = 48 h, 10 µM, compound concentration 10 uM, replicate 2
compound,measurement,setting,value
CCN1CCN(Cc2ccc(Nc3ncc(F)c(-c4cc(F)c5nc(C)n(C(C)C)c5c4)n3)nc2)CC1.CS(=O)(=O)O,Population Apoptotic (%),[1],60%
same,Population Fragmented Nuclei (%),[1],17%
same,Population Healthy Nuclei (%),[1],19%
same,Population Hoechst High Intensity Objects (%),[1],17%
same,Population Membrane Permeable-Phenotype (%),[1],0%
same,Population Mitochondria Different-Phenotype (%),[1],94%
same,Population Mitotic Cells (%),[1],40%
same,Population Normal (%),[1],82%
same,Population Pyknosed Nuclei (%),[1],63%
same,Population Tubulin-Different-Phenotype (%),[1],92%
same,Total Cell Count,[1],249
same,Population Apoptotic (%),[2],40%
same,Population Fragmented Nuclei (%),[2],7%
same,Population Healthy Nuclei (%),[2],27%
same,Population Hoechst High Intensity Objects (%),[2],4%
same,Population Membrane Permeable-Phenotype (%),[2],14%
same,Population Mitochondria Different-Phenotype (%),[2],83%
same,Population Mitotic Cells (%),[2],59%
same,Population Normal (%),[2],95%
same,Population Pyknosed Nuclei (%),[2],64%
same,Population Tubulin-Different-Phenotype (%),[2],81%
same,Total Cell Count,[2],181
same,Population Apoptotic (%),[3],74%
same,Population Fragmented Nuclei (%),[3],14%
same,Population Healthy Nuclei (%),[3],1%
same,Population Hoechst High Intensity Objects (%),[3],25%
same,Population Membrane Permeable-Phenotype (%),[3],0%
same,Population Mitochondria Different-Phenotype (%),[3],33%
same,Population Mitotic Cells (%),[3],25%
same,Population Normal (%),[3],74%
same,Population Pyknosed Nuclei (%),[3],84%
same,Population Tubulin-Different-Phenotype (%),[3],66%
same,Total Cell Count,[3],289
same,Population Apoptotic (%),[4],62%
same,Population Fragmented Nuclei (%),[4],12%
same,Population Healthy Nuclei (%),[4],25%
same,Population Hoechst High Intensity Objects (%),[4],21%
same,Population Membrane Permeable-Phenotype (%),[4],2%
same,Population Mitochondria Different-Phenotype (%),[4],79%
same,Population Mitotic Cells (%),[4],37%
same,Population Normal (%),[4],79%
same,Population Pyknosed Nuclei (%),[4],62%
same,Population Tubulin-Different-Phenotype (%),[4],97%
same,Total Cell Count,[4],219
same,Population Apoptotic (%),[5],63%
same,Population Fragmented Nuclei (%),[5],19%
same,Population Healthy Nuclei (%),[5],32%
same,Population Hoechst High Intensity Objects (%),[5],18%
same,Population Membrane Permeable-Phenotype (%),[5],0%
same,Population Mitochondria Different-Phenotype (%),[5],100%
same,Population Mitotic Cells (%),[5],36%
same,Population Normal (%),[5],81%
same,Population Pyknosed Nuclei (%),[5],47%
same,Population Tubulin-Different-Phenotype (%),[5],95%
same,Total Cell Count,[5],253
same,Population Apoptotic (%),[6],51%
same,Population Fragmented Nuclei (%),[6],5%
same,Population Healthy Nuclei (%),[6],45%
same,Population Hoechst High Intensity Objects (%),[6],5%
same,Population Membrane Permeable-Phenotype (%),[6],2%
same,Population Mitochondria Different-Phenotype (%),[6],88%
same,Population Mitotic Cells (%),[6],48%
same,Population Normal (%),[6],94%
same,Population Pyknosed Nuclei (%),[6],48%
same,Population Tubulin-Different-Phenotype (%),[6],94%
same,Total Cell Count,[6],201
same,Population Apoptotic (%),[7],72%
same,Population Fragmented Nuclei (%),[7],23%
same,Population Healthy Nuclei (%),[7],0%
same,Population Hoechst High Intensity Objects (%),[7],23%
same,Population Membrane Permeable-Phenotype (%),[7],0%
same,Population Mitochondria Different-Phenotype (%),[7],0%
same,Population Mitotic Cells (%),[7],27%
same,Population Normal (%),[7],76%
same,Population Pyknosed Nuclei (%),[7],76%
same,Population Tubulin-Different-Phenotype (%),[7],0%
same,Total Cell Count,[7],287
same,Population Apoptotic (%),[8],79%
same,Population Fragmented Nuclei (%),[8],4%
same,Population Healthy Nuclei (%),[8],18%
same,Population Hoechst High Intensity Objects (%),[8],21%
same,Population Membrane Permeable-Phenotype (%),[8],3%
same,Population Mitochondria Different-Phenotype (%),[8],93%
same,Population Mitotic Cells (%),[8],20%
same,Population Normal (%),[8],78%
same,Population Tubulin-Different-Phenotype (%),[8],93%
same,Total Cell Count,[8],213
same,Population Apoptotic (%),[9],58%
same,Population Fragmented Nuclei (%),[9],29%
same,Population Healthy Nuclei (%),[9],28%
same,Population Hoechst High Intensity Objects (%),[9],17%
same,Population Membrane Permeable-Phenotype (%),[9],0%
same,Population Mitochondria Different-Phenotype (%),[9],81%
same,Population Mitotic Cells (%),[9],41%
same,Population Normal (%),[9],82%
same,Population Pyknosed Nuclei (%),[9],42%
same,Population Tubulin-Different-Phenotype (%),[9],89%
same,Total Cell Count,[9],254
same,Population Apoptotic (%),[10],62%
same,Population Fragmented Nuclei (%),[10],9%
same,Population Healthy Nuclei (%),[10],65%
same,Population Hoechst High Intensity Objects (%),[10],6%
same,Population Membrane Permeable-Phenotype (%),[10],1%
same,Population Mitochondria Different-Phenotype (%),[10],71%
same,Population Mitotic Cells (%),[10],37%
same,Population Normal (%),[10],93%
same,Population Pyknosed Nuclei (%),[10],24%
same,Population Tubulin-Different-Phenotype (%),[10],93%
same,Total Cell Count,[10],243
same,Population Apoptotic (%),[11],80%
same,Population Fragmented Nuclei (%),[11],27%
same,Population Healthy Nuclei (%),[11],0%
same,Population Hoechst High Intensity Objects (%),[11],27%
same,Population Membrane Permeable-Phenotype (%),[11],100%
same,Population Mitochondria Different-Phenotype (%),[11],100%
same,Population Mitotic Cells (%),[11],19%
same,Population Normal (%),[11],72%
same,Population Pyknosed Nuclei (%),[11],72%
same,Population Tubulin-Different-Phenotype (%),[11],0%
same,Total Cell Count,[11],291
same,Population Apoptotic (%),[12],83%
same,Population Fragmented Nuclei (%),[12],10%
same,Population Healthy Nuclei (%),[12],11%
same,Population Hoechst High Intensity Objects (%),[12],28%
same,Population Membrane Permeable-Phenotype (%),[12],11%
same,Population Mitochondria Different-Phenotype (%),[12],94%
same,Population Mitotic Cells (%),[12],16%
same,Population Normal (%),[12],71%
same,Population Pyknosed Nuclei (%),[12],77%
same,Population Tubulin-Different-Phenotype (%),[12],88%
same,Total Cell Count,[12],202
Cl.O=C(c1ccc(Nc2nccc(-c3cc4ccccc4s3)n2)cc1)N1CCC(N2CCCC2)CC1,Population Apoptotic (%),[1],28%
same,Population Fragmented Nuclei (%),[1],10%
same,Population Healthy Nuclei (%),[1],59%
same,Population Hoechst High Intensity Objects (%),[1],8%
same,Population Membrane Permeable-Phenotype (%),[1],17%
same,Population Mitochondria Different-Phenotype (%),[1],14%
same,Population Mitotic Cells (%),[1],71%
same,Population Normal (%),[1],91%
same,Population Pyknosed Nuclei (%),[1],29%
same,Population Tubulin-Different-Phenotype (%),[1],73%
same,Total Cell Count,[1],657
same,Population Apoptotic (%),[2],12%
same,Population Fragmented Nuclei (%),[2],4%
same,Population Healthy Nuclei (%),[2],89%
same,Population Hoechst High Intensity Objects (%),[2],3%
same,Population Membrane Permeable-Phenotype (%),[2],11%
same,Population Mitochondria Different-Phenotype (%),[2],20%
same,Population Mitotic Cells (%),[2],87%
same,Population Normal (%),[2],96%
same,Population Pyknosed Nuclei (%),[2],6%
same,Population Tubulin-Different-Phenotype (%),[2],67%
same,Total Cell Count,[2],1518
same,Population Apoptotic (%),[3],32% and 71%
same,Population Fragmented Nuclei (%),[3],13% and 26%
same,Population Healthy Nuclei (%),[3],21% and 0%
same,Population Hoechst High Intensity Objects (%),[3],17% and 23%
same,Population Membrane Permeable-Phenotype (%),[3],4% and 0%
same,Population Mitochondria Different-Phenotype (%),[3],66% and 100%
same,Population Mitotic Cells (%),[3],67% and 28%
same,Population Normal (%),[3],82% and 76%
same,Population Pyknosed Nuclei (%),[3],65% and 72%
same,Population Tubulin-Different-Phenotype (%),[3],75% and 100%
same,Population Fragmented Nuclei (%),[4],3% and 9%
same,Population Hoechst High Intensity Objects (%),[4],9% and 10%
same,Population Membrane Permeable-Phenotype (%),[4],6%
same,Population Mitochondria Different-Phenotype (%),[4],68% and 75%
same,Population Normal (%),[4],90% and 89%
same,Population Pyknosed Nuclei (%),[4],58% and 87%
same,Population Tubulin-Different-Phenotype (%),[4],97%
same,Population Apoptotic (%),[5],17%
same,Population Fragmented Nuclei (%),[5],8%
same,Population Healthy Nuclei (%),[5],79%
same,Population Hoechst High Intensity Objects (%),[5],7%
same,Population Membrane Permeable-Phenotype (%),[5],24%
same,Population Mitochondria Different-Phenotype (%),[5],9%
same,Population Mitotic Cells (%),[5],82%
same,Population Normal (%),[5],92%
same,Population Pyknosed Nuclei (%),[5],11%
same,Population Tubulin-Different-Phenotype (%),[5],64%
same,Total Cell Count,[5],845
same,Population Apoptotic (%),[6],3%
same,Population Fragmented Nuclei (%),[6],14%
same,Population Healthy Nuclei (%),[6],82%
same,Population Hoechst High Intensity Objects (%),[6],3%
same,Population Membrane Permeable-Phenotype (%),[6],14%
same,Population Mitochondria Different-Phenotype (%),[6],4%
same,Population Mitotic Cells (%),[6],96%
same,Population Normal (%),[6],96%
same,Population Pyknosed Nuclei (%),[6],2%
same,Population Tubulin-Different-Phenotype (%),[6],42%
same,Total Cell Count,[6],2625
same,Population Apoptotic (%),[7],80% and 55%
same,Population Fragmented Nuclei (%),[7],24% and 18%
same,Population Healthy Nuclei (%),[7],0% and 14%
same,Population Hoechst High Intensity Objects (%),[7],28% and 19%
same,Population Membrane Permeable-Phenotype (%),[7],0% and 8%
same,Population Mitotic Cells (%),[7],19% and 44%
same,Population Normal (%),[7],71% and 80%
same,Population Pyknosed Nuclei (%),[7],75% and 67%
same,Population Apoptotic (%),[8],58% and 99%
same,Population Fragmented Nuclei (%),[8],7% and 14%
same,Population Hoechst High Intensity Objects (%),[8],17% and 16%
same,Population Membrane Permeable-Phenotype (%),[8],9%
same,Population Mitochondria Different-Phenotype (%),[8],84% and 66%
same,Population Normal (%),[8],82% and 83%
same,Population Pyknosed Nuclei (%),[8],79% and 81%
same,Population Tubulin-Different-Phenotype (%),[8],64% and 66%
same,Population Apoptotic (%),[11],82%
same,Population Fragmented Nuclei (%),[11],35%
same,Population Healthy Nuclei (%),[11],0%
same,Population Hoechst High Intensity Objects (%),[11],30%
same,Population Membrane Permeable-Phenotype (%),[11],0%
same,Population Mitochondria Different-Phenotype (%),[11],100%
same,Population Mitotic Cells (%),[11],17%
same,Population Normal (%),[11],69%
same,Population Pyknosed Nuclei (%),[11],63%
same,Population Tubulin-Different-Phenotype (%),[11],100%
same,Total Cell Count,[11],159
same,Population Apoptotic (%),[12],100%
same,Population Fragmented Nuclei (%),[12],19%
same,Population Healthy Nuclei (%),[12],4%
same,Population Hoechst High Intensity Objects (%),[12],17%
same,Population Membrane Permeable-Phenotype (%),[12],16%
same,Population Mitochondria Different-Phenotype (%),[12],83%
same,Population Mitotic Cells (%),[12],0%
same,Population Normal (%),[12],82%
same,Population Pyknosed Nuclei (%),[12],75%
same,Population Tubulin-Different-Phenotype (%),[12],66%
same,Total Cell Count,[12],146
